Assay results reported in ChEMBL document CHEMBL1153921, “Design, synthesis, and biological evaluation of novel 1-(1H-1,2,4-triazole-1-yl)-2-(2,4-difluorophenyl)-3-substituted benzylamino-2-propanols” (2009).
≈ marks a conversion by molar mass, not a printed value.

How the values were obtained:
Format in all cases: functional
[1] = tested on: Candida tropicalis; experiment: Antimicrobial activity against Candida tropicalis by micro-broth dilution method
Outline: (§1)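 Clinical isolates. Tested by broth microdilution in 96-well plates following NCCLS M27-A2. MIC80, the minimum concentration inhibiting growth by 80%, was recorded. Marketed reference antifungals were included as positive controls.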

[2] = tested on: Cryptococcus neoformans; experiment: Antimicrobial activity against Cryptococcus neoformans by micro-broth dilution method
Outline: (§2)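 ATCC standard strains. Broth microdilution in 96-well plates following NCCLS M27-A2 (reference broth dilution method for yeasts). Endpoint is MIC80, the lowest concentration giving 80% growth inhibition. Marketed reference antifungals ran alongside as positive controls.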

[3] = tested on: Candida albicans; experiment: Antimicrobial activity against Candida albicans by micro-broth dilution method; outline: as §2
[4] = tested on: Candida parapsilosis; experiment: Antimicrobial activity against Candida parapsilosis by micro-broth dilution method; conditions: Lodderomyces parapsilosis; outline: as §1
[5] = tested on: Nannizzia gypsea; experiment: Antimicrobial activity against Microsporum gypseum by micro-broth dilution method; outline: as §1
[6] = tested on: Aspergillus fumigatus; experiment: Antimicrobial activity against Aspergillus fumigatus by micro-broth dilution method; outline: as §1
[7] = tested on: Trichophyton rubrum; experiment: Antimicrobial activity against Trichophyton rubrum by micro-broth dilution method; outline: as §1
[8] = tested on: Pichia kudriavzevii; experiment: Antimicrobial activity against Candida krusei by micro-broth dilution method; outline: as §1

SMILES | MIC80 [1] [µg/mL] | MIC80 [2] [µg/mL] | MIC80 [3] [µg/mL] | MIC80 [4] [µg/mL] | MIC80 [5] [µg/mL] | MIC80 [6] [µg/mL] | MIC80 [7] [µg/mL] | MIC80 [8] [µg/mL]
CCCCN(Cc1ccc(CC)cc1)CC(O)(Cn1cncn1)c1ccc(F)cc1F (centres undefined) | 1 (≈ 2.33 µM) | 0.25 (≈ 0.583 µM) | 0.0039 (≈ 0.0091 µM) | 4 (≈ 9.33 µM) | 1 (≈ 2.33 µM) | > 64 | 4 (≈ 9.33 µM) | 1 (≈ 2.33 µM)
CCCCN(Cc1ccc(Br)cc1)CC(O)(Cn1cncn1)c1ccc(F)cc1F (centres undefined) | 1 (≈ 2.09 µM) | 0.25 (≈ 0.522 µM) | 4 (≈ 8.34 µM) | 0.25 (≈ 0.522 µM) | 1 (≈ 2.09 µM) | > 64 | 0.25 (≈ 0.522 µM) | 1 (≈ 2.09 µM)
CCCCN(Cc1ccc(C)cc1)CC(O)(Cn1cncn1)c1ccc(F)cc1F (centres undefined) | 1 (≈ 2.41 µM) | 0.25 (≈ 0.603 µM) | 4 (≈ 9.65 µM) | 1 (≈ 2.41 µM) | 0.25 (≈ 0.603 µM) | > 64 | 1 (≈ 2.41 µM) | 1 (≈ 2.41 µM)
CCCCN(Cc1ccccc1Br)CC(O)(Cn1cncn1)c1ccc(F)cc1F (centres undefined) | 0.25 (≈ 0.522 µM) | 0.25 (≈ 0.522 µM) | 1 (≈ 2.09 µM) | 0.25 (≈ 0.522 µM) | 0.25 (≈ 0.522 µM) | > 64 | 1 (≈ 2.09 µM) | 1 (≈ 2.09 µM)
CCCCN(Cc1ccc(Cl)cc1Cl)CC(O)(Cn1cncn1)c1ccc(F)cc1F (centres undefined) | 1 (≈ 2.13 µM) | 1 (≈ 2.13 µM) | 0.0039 (≈ 0.00831 µM) | 4 (≈ 8.52 µM) | 0.25 (≈ 0.533 µM) | > 64 | 16 (≈ 34.1 µM) | 16 (≈ 34.1 µM)
CCCCN(Cc1ccccc1C)CC(O)(Cn1cncn1)c1ccc(F)cc1F (centres undefined) | 0.25 (≈ 0.603 µM) | 0.25 (≈ 0.603 µM) | 1 (≈ 2.41 µM) | 0.25 (≈ 0.603 µM) | 0.0156 (≈ 0.0376 µM) | > 64 | 1 (≈ 2.41 µM) | 1 (≈ 2.41 µM)
CCCCN(Cc1ccc([N+](=O)[O-])cc1)CC(O)(Cn1cncn1)c1ccc(F)cc1F (centres undefined) | 0.0625 (≈ 0.14 µM) | 0.0625 (≈ 0.14 µM) | 0.0156 (≈ 0.035 µM) | 0.25 (≈ 0.561 µM) | 0.0625 (≈ 0.14 µM) | > 64 | 0.25 (≈ 0.561 µM) | 1 (≈ 2.24 µM)
C[C@@H]1[C@H](O)[C@@H](C)/C=C/C=C/C=C/C=C/C=C/C=C/C=C/[C@H](O[C@@H]2O[C@H](C)[C@@H](O)[C@H](N)[C@@H]2O)C[C@@H]2O[C@](O)(C[C@@H](O)C[C@@H](O)[C@H](O)CC[C@@H](O)C[C@@H](O)CC(=O)O[C@H]1C)C[C@H](O)[C@H]2C(=O)O [AMPHOTERICIN B] | 2 (≈ 2.16 µM) | 2 (≈ 2.16 µM) | 2 (≈ 2.16 µM) | 2 (≈ 2.16 µM) | 2 (≈ 2.16 µM) | 64 (≈ 69.3 µM) | 2 (≈ 2.16 µM) | 2 (≈ 2.16 µM)
OC(Cn1cncn1)(Cn1cncn1)c1ccc(F)cc1F [FLUCONAZOLE] | 1 (≈ 3.27 µM) | 1 (≈ 3.27 µM) | 0.5 (≈ 1.63 µM) | 1 (≈ 3.27 µM) | 0.25 (≈ 0.816 µM) | > 64 | 4 (≈ 13.1 µM) | 4 (≈ 13.1 µM)
CCC(C)n1ncn(-c2ccc(N3CCN(c4ccc(OCC5COC(Cn6cncn6)(c6ccc(Cl)cc6Cl)O5)cc4)CC3)cc2)c1=O (centres undefined) [ITRACONAZOLE] | 0.125 (≈ 0.177 µM) | 0.125 (≈ 0.177 µM) | 0.0625 (≈ 0.0886 µM) | 0.125 (≈ 0.177 µM) | 0.0625 (≈ 0.0886 µM) | 0.5 (≈ 0.709 µM) | 0.125 (≈ 0.177 µM) | 0.5 (≈ 0.709 µM)
CC(=O)N1CCN(c2ccc(OCC3COC(Cn4ccnc4)(c4ccc(Cl)cc4Cl)O3)cc2)CC1 (centres undefined) [KETOCONAZOLE] | 0.0625 (≈ 0.118 µM) | 0.0625 (≈ 0.118 µM) | 0.0156 (≈ 0.0294 µM) | 0.0625 (≈ 0.118 µM) | 0.0156 (≈ 0.0294 µM) | 1 (≈ 1.88 µM) | 0.0625 (≈ 0.118 µM) | 0.25 (≈ 0.47 µM)
CN(C/C=C/C#CC(C)(C)C)Cc1cccc2ccccc12 [TERBINAFINE] | 0.0625 (≈ 0.214 µM) | 1 (≈ 3.43 µM) | 4 (≈ 13.7 µM) | 0.25 (≈ 0.858 µM) | 4 (≈ 13.7 µM) | 0.0625 (≈ 0.214 µM) | 0.0625 (≈ 0.214 µM) | 16 (≈ 54.9 µM)
C[C@@H](c1ncncc1F)[C@](O)(Cn1cncn1)c1ccc(F)cc1F [VORICONAZOLE] | 0.0039 (≈ 0.0112 µM) | 0.0156 (≈ 0.0447 µM) | 0.0156 (≈ 0.0447 µM) | 0.0039 (≈ 0.0112 µM) | 0.0039 (≈ 0.0112 µM) | 0.25 (≈ 0.716 µM) | 0.0625 (≈ 0.179 µM) | 0.0625 (≈ 0.179 µM)
